High-throughput results (PubChem BioAssay)
SENP8 block-1: inhibitors of human SENP8 protease. Q96LD8. recombinant SENP8, Nedd8 substrate fluorescence. inhibition, % at 20 µM. actives 0.64% (n = 360,000); in the data active means inhibition mostly above about 40%, no sharp cut-off; inactive means mostly below about 27%
UBC13 polyUb: blocks human UBC13 polyubiquitin chain formation; inhibition, % at 20 µM; TR-FRET; AID 485273; actives 0.47% (n = 330,000); in the data active means inhibition above about 45%, passing the limit was not always enough; inconclusive means no clear call, values can overlap the other calls
Target sequence (P61088 whole entry, looked up): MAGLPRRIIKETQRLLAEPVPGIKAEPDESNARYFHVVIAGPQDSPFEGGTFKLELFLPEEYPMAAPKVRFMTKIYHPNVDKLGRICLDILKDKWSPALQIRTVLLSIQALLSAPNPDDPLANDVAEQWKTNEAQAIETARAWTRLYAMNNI
SENP8 block-2: inhibitors of human SENP8 protease; purified SENP8, Z-RLRGG-aminoluciferin cleavage, luminescence; inhibition, % at 10 µM; actives 1.2% (n = 330,000); AID 2540; in the data active means inhibition above about 50%
SENP7 inh: blocks the human protease SENP7; AID 434973; actives 1.5% (n = 330,000); inhibition, % at 5 µM; recombinant SENP7, Z-RLRGG-aminoluciferin luminescence, 40 min;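 active means inhibition above about 50% at the single test dose, limit read from the data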;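 further: plate controls were DMSO with enzyme for no effect and no enzyme buffer wells for full effect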
Target sequence (Q9BQF6 706-1050 limits assumed): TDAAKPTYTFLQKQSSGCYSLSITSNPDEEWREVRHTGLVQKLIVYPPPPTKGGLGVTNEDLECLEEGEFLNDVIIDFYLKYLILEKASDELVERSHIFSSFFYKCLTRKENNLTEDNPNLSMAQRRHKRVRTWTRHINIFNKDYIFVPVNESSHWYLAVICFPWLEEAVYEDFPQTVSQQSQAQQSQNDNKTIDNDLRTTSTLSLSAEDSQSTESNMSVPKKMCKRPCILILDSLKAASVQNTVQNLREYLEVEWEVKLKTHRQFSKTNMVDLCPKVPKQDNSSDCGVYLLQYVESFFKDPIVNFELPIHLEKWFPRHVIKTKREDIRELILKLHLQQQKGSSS
Apaf1 inhib: blocks human Apaf-1 apoptosome activity; O14727; reconstituted apoptosome caspase-3 activity, DEVD-Rh110 fluorescence; inhibition, % at 20 µM; actives 0.71% (n = 330,000); active means inhibition of at least 40% at 20 µM;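 further: plate controls were DMSO wells for no effect and DEVD-CHO caspase inhibitor wells for full effect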
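Medium: Hepes buffer, pH 7.5 / System: biochemical Apaf-1 apoptosome reconstitution / Measured by: Rh110 fluorescence, excitation 480 nm, emission 540 nm / Times: compound with Apaf-1, dATP, procaspase-3 30 min, then 50 min reaction, room temperature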
SENP6 inh: blocks the human protease SENP6; Recombinant SENP6 catalytic domain, aminoluciferin luminescence; Q9GZR1; actives 1.8% (n = 330,000); inhibition, % at 10 µM; AID 2599;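 active means inhibition above about 50% at the single tested dose, limit read from the data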;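 further: plate controls were DMSO wells with enzyme for no effect and DMSO wells lacking enzyme for full effect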
Active calls of the source: *; i = inactive; ? = inconclusive; . = no result given. Rows were chosen to be rich in hits. Some 3.1% of all compounds tested hit in one or more screens of this group.

SMILES	SENP8 block-1	UBC13 polyUb	SENP8 block-2	SENP7 inh	Apaf1 inhib	SENP6 inh
CCOc1cc2[nH]c(=S)n(CCC(=O)NC3CCCCC3)c(=O)c2cc1OCC	14.8	.	.	.	.	.
CCCC(C)(C)C(=O)N1CCC1(C)C(=O)Nc1cccc(OC)c1 (stereo not drawn)	12.1	.	.	.	.	.
O=c1c(O)cccc2cc(O)c(O)c(O)c12	60.2*	42.0	5.8	-2.9	10.7	-52.1
CC(O)(c1cccc(F)c1)c1nc(-c2cc(F)cc(F)c2)cs1 (stereo not drawn)	12.0	.	.	.	.	.
N/C(=N\OC(=O)c1ccc(Cl)c([N+](=O)[O-])c1)c1ccccn1	15.9	-3.1	7.2	39.0	7.3	-22.7
COCCNC(=O)c1noc2c1CCc1cc(OC)ccc1-2	9.2	7.0	-3.0	11.4	-16.1	17.4
N#CCCN(C(=O)COC(=O)C12CC3CC(CC(O)(C3)C1)C2)c1ccc(F)cc1	7.0	14.4	-11.7	-7.8	43.3*	0.1
COc1ccc(/C=C2\CCC(C3CCCC3)C2=O)cc1OC (stereo not drawn)	17.2	-7.7	-5.1	0.8	12.3	11.9
Cc1ccc(C(=O)NCC(=O)Nc2ccc3c(c2)CCC3)cc1	3.7	-13.7	-21.8	-2.9	3.1	-6.8
CN(C1=C(N2CCCCC2)C(=O)c2ccccc2C1=O)c1ccccc1	49.4*	-39.8	19.3	14.6	26.7	46.3
O=C(COC(=O)C1CC1)Nc1ccc(N=Nc2ccccc2)cc1	43.4*	-11.4	-28.1	-2.0	6.7	-13.3
NC(=O)COc1ccc2cc(-c3ccccc3)c(=O)oc2c1	-414.6	9.5	-18.7	5.2	2.8	-7.9
CCc1nc2ccc(C(=O)NCCc3c[nH]c4ccccc34)cn2c1N(C)Cc1ccc(N(C)C)cc1	8.0	.	.	.	.	.
C/C(=N\NC(=O)c1ccc(Cl)cc1)c1ccc(Br)s1	19.8	0.3	-4.9	-0.6	3.4	-23.3
O=C(Nc1nc2ccsc2c(=O)s1)c1ccc(Cl)cc1	-113.2	4.1	94.1*	100.0*	-26.5	94.8*
O=C(Nc1ccc2c(c1)OCCO2)C(CCc1ccccc1)N1CCC(Cc2ccccc2)CC1 (stereo not drawn)	33.8	.	.	.	.	.
CCCS(=O)(=O)NC(=O)C1(C)CCN(C(=O)c2ccco2)C1 (stereo not drawn)	2.4	.	.	.	.	.
CSc1ccc(CNC(=O)C2(C)CCCN(C(C)=O)C2)cc1 (stereo not drawn)	-5.1	.	.	.	.	.
Cn1c(=O)c(C(=O)Nc2ccccn2)c(O)c2ccccc21	-188.4	?	35.6	75.1*	13.4	-4.8
O=[N+]([O-])c1ccc(O)c(/C=N/n2cnc3ccccc32)c1	12.6	-12.2	56.0*	29.9	-6.6	75.9*
O=C(c1cccs1)[C@@H]1[C@@H]2C(=O)N(Cc3ccc4c(c3)OCO4)C(=O)[C@@H]2C2c3ccccc3C=CN21 (stereo partly drawn)	.	-11.4	40.2	35.8	81.9*	-6.2
COC(=O)CCN1CCc2cc(N=Nc3ccc([N+](=O)[O-])cc3)ccc21	29.0	-47.1	-22.0	80.0*	-3.3	-22.5
CN1CCc2cccc3c2C1Cc1ccc(O)c(O)c1-3 (stereo not drawn)	-31.6	14.7	0.0	17.0	49.6*	14.7
O=[N+]([O-])c1cccc(N/N=C/c2cccc(O)c2O)c1	58.2*	-18.1	2.0	-17.4	14.4	-22.0
O=C(Nc1ccccc1Cl)c1c(F)c(F)c(F)c(F)c1F	1.5	-3.9	-8.8	-6.0	10.8	0.5
SMILES	SENP8 block-1	UBC13 polyUb	SENP8 block-2	SENP7 inh	Apaf1 inhib	SENP6 inh
Cc1cc(C)nc(Nc2nc(C(N)Cc3ccccc3)cs2)n1 (stereo not drawn)	11.4	.	.	.	.	.
O=C(/C=C/c1ccc2c(c1)OCO2)Nc1nncs1	-427.1	6.5	40.8	83.8*	-3.5	59.7*
CC(C)(C)c1ccc(-c2cc(-c3ccccc3O)[nH]n2)cc1	12.3	2.8	37.3	35.4	25.0	48.2
Cc1ccc(-c2nc3c(Cl)cc(C(F)(F)F)cn3c2Cc2cccc(F)c2)cc1	-374.3	.	.	.	.	.
COc1cc([N+](=O)[O-])ccc1NC(=O)CN1CCc2cc(OC)c(OC)cc2C1	-38.0	-2.8	5.5	2.4	44.1*	15.1
O=C(O)COc1ccc2nsnc2c1Cl	-414.9	25.7	2.8	10.6	5.9	-4.3
COC(=O)[C@@H](NCc1ccc(B(O)O)cc1)C(C)C	7.6	.	.	.	.	.
Oc1ccccc1N=Nc1nc(-c2ccccc2)c(-c2ccccc2)[nH]1	50.9*	-177.1	4.2	9.1	13.7	-0.4
COc1cccc(OC)c1C(=O)Nc1nc2ccc([N+](=O)[O-])cc2s1	9.4	-12.3	-3.3	15.4	0.2	-3.4
O=C1C=C(N2CCN(c3ccccn3)CC2)C(=O)c2c(O)ccc(O)c21	76.3*	.	.	.	.	.
COc1cc(NCCCn2cnc3c(OC)ncnc32)cc(OC)c1OC	12.5	.	.	.	.	.
O=S(=O)(Nc1cc(Sc2ncn[nH]2)c(O)c2ccccc12)c1ccccc1	30.8	-56.5	24.7	71.8*	93.6*	78.5*
Cc1ccc(OCC(=O)NNC(=S)NC(=O)C2CCCCC2)c(C)c1	4.3	-4.2	6.5	10.5	10.3	0.6
CCC(=O)NC(c1ccc(C)cc1)c1cc([N+](=O)[O-])c2cccnc2c1O (stereo not drawn)	57.6*	.	.	.	.	.
Nc1[nH]c(C(=O)c2ccccc2)c(-c2ccc(C(F)(F)F)cc2)c1C(=O)NCc1ccc(Cl)cc1Cl	13.0	.	.	.	.	.
O=C(O)c1ccc(N=Nc2c(O)[nH]c3ccccc23)cc1	16.5	-27.1	97.3*	99.6*	4.2	99.3*
Cc1cc(C)c2sc(N(CCCN(C)C)C(=O)c3ccc(S(=O)(=O)N4CCCc5ccccc54)cc3)nc2c1	15.6	62.5*	-3.2	-0.5	36.7	-5.8
Cc1cc(C=C2C(=O)c3ccccc3C2=O)c(C)n1-c1ccc(C(=O)O)cc1	-15.0	-27.0	-1.6	1.4	9.0	-4.8
NC(CCCCc1ccccc1)c1cccc2ccccc12 (stereo not drawn)	.	54.0*	-9.6	-0.5	21.5	-18.2
Fc1cccc(Cl)c1C1SCc2nc3ccccc3n21 (stereo not drawn)	8.3	.	.	.	.	.
O=S(=O)(NC1CCCC1)c1ccc(F)cc1F	8.1	.	.	.	.	.
CNc1nc(Nc2ccc(Br)cc2)nc(N)c1[N+](=O)[O-]	16.9	-6.6	11.7	87.7*	5.8	35.5
Cc1ccc(C(=O)Nc2ccc(O)cc2C(=O)O)cc1C	17.9	0.5	24.5	24.2	-1.1	46.1
O=[N+]([O-])c1cc(/C=N/N/C(=N/c2ccccn2)c2ccccn2)ccc1O	47.3*	-33.8	1.1	-2.4	4.8	15.4
COc1ccc(-c2nc(-c3cccs3)no2)cc1	27.2	3.6	96.5*	98.6*	-9.0	98.6*
N=C1/C(=C/c2ccc(-c3cccc(C(=O)O)c3)o2)C(=O)N=C2SC(CC(=O)N3CCOCC3)=NN12	9.3	-23.3	7.3	0.1	30.7	6.5
C=CCOc1c(Br)cc(/C=C2/C(=O)ON=C2C)cc1OC	31.8*	1.0	-2.6	1.3	3.0	8.3
Cc1ccc(NC(=S)N/N=C/c2c(Cl)cccc2Cl)c(C)c1	29.1	-2.1	0.0	10.0	12.5	3.4
COC(=O)CCCn1cc(CN2CC(N3CCN(C)CC3)CS2(=O)=O)nn1 (stereo not drawn)	19.1	.	.	.	.	.
CN(C)c1ccc(Cc2cc3c(O)ccc(O)c3cc(Cc3ccc(N(C)C)cc3)c2=O)cc1	51.7*	.	.	.	.	.
